Our source for the IC50 values is ChEMBL document CHEMBL1125898, “Synthesis and biological activity of 2'-deoxy-4'-thio pyrimidine nucleosides” (J Med Chem, 1991).

Assay [1] concerns L1210. The assay can be described thus: The concentration required to produce a 50% reduction in the rate of cell proliferation in murine leukemia L1210 cells. It is filed as functional, cell-based. To be noted: Mus musculus.
Assay [2] relates to HEp-2. Description: The concentration required to produce a 50% inhibition of clone formation in human epidermoid carcinoma H-Ep-2 cells. In kind it is functional, cell-based.
For another assay, the system named is CCRF-CEM. Description: The concentration required to inhibit cell growth to 50% of untreated controls in human T-cell leukemia CCRF-CEM cells. In kind it is functional, cell-based.
The test system of assay [3] is L1210. The assay can be described thus: The concentration required to produce a 50% reduction in the rate of cell proliferation in murine leukemia L1210 cells; NA=no cytotoxicity at 160 uM. It is filed as functional, cell-based, Mus musculus. In short, it runs like this:
(§1)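 Highest concentration tested was 160 μM. IC50 is the concentration giving a 50% inhibition of clone formation (H-Ep-2) or a 50% reduction in the rate of cell proliferation (L1210).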

Assay [4] has as its system HEp-2. Description: The concentration required to produce a 50% inhibition of clone formation in human epidermoid carcinoma H-Ep-2 cells; NA=no cytotoxicity at 160 uM. In kind it is functional, cell-based. The method in brief:
as §1

On to `Nc1ccn(C2C[C@H](O)[C@@H](CO)S2)c(=O)n1` (stereo not given in full), for which the IC50 with L1210 [1] was 1000 nM; in the assay with HEp-2 [2] it was less than 200 nM; in the assay with CCRF-CEM, 3.5 µM.

`O=c1ccn([C@H]2C[C@H](O)[C@@H](CO)S2)c(=O)[nH]1`: the IC50 in the assay with L1210 [1] worked out at 2700 nM; in the assay with HEp-2 [2] it was 2100 nM; in the assay with CCRF-CEM, 4 µM.

With `Cc1cn([C@@H]2C[C@H](O)[C@@H](CO)S2)c(=O)[nH]c1=O`, the IC50 was determined as 66000 nM in the assay with L1210 [1] and 25000 nM with HEp-2 [2].

For the compound `Nc1ccn([C@H]2C[C@H](O)[C@@H](CO)S2)c(=O)n1` [4'-THIO-2'-DEOXYCYTIDINE], the IC50 with L1210 [1] is 1200 nM; in the assay with HEp-2 [2], less than 200 nM.

In the case of `Cc1cn([C@H]2C[C@H](O)[C@@H](CO)S2)c(=O)[nH]c1=O` [4'-THIOTHYMIDINE], the results for the IC50 in the assay with L1210 [1], in the assay with HEp-2 [2] and with CCRF-CEM were 120 nM, 140 nM and 0.67 µM, respectively.

In the case of `O=c1ccn(C2CC(O)C(CO)S2)c(=O)[nH]1` (stereo not given), the IC50 result with L1210 [3] and in the assay on HEp-2 [4] was “Not Active” throughout.
